In PubChem BioAssay AID624268 (The Scripps Research Institute Molecular Screening Center, 2012) one finds inhibition data, which are given here for 91 compounds.

Molecules are shown by their SMILES. The campaign covered roughly 360,000 compounds. About 1,500 (0.42%) were called active.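 How the source made its calls: active means inhibition above a per-plate cutoff of the control wells' mean inhibition plus 3 SD (cut at about 5.5% in these data); inactive means the rest.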 For the sample, actives were picked, then their nearest neighbours and some compounds at random.

The term inhibition denotes the change of the read-out against control, counted positive when it falls.

The experiment deals with methionyl-tRNA synthetase (Trypanosoma brucei brucei). The experiment in a line: inhibition of trypanosome methionyl-tRNA synthetase – biochemical, luminescence, primary screen (AID 624268).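 Further: 0% = DMSO wells median and 100% = median of wells with control inhibitor compound.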 The note with it: purified T. brucei MetRS, ATP depletion, Kinase-Glo luminescence; at 11.9 µM; active compounds read high. A digest of the protocol:
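Assay system: T. brucei methionyl-tRNA synthetase, purified | Medium: HEPES buffer with MgCl2, KCl, DTT, spermine, BSA, pyrophosphatase | Compound: 11.9 µM single point | Incubation: 15 min enzyme-compound preincubation, 2 h reaction, 10 min detection, 25 °C | Measured by: Kinase-Glo luciferase luminescence reporting remaining unconsumed ATP | Measure: % inhibition normalized to control-well medians | Replication: Singlicate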
In general terms: In Kinase-Glo more light means more ATP remaining.
Turning to `CC1(C(=O)NS(=O)(=O)c2ccccc2)CCN1C(=O)C1CCCCC1` (stereo unspecified), the inhibition was -0.08% (inactive). Under `c1ccc2cc3c(NCCN4CCOCC4)ccnc3cc2c1` stands 34.1% (active); under `CCN(CC(=O)Nc1c(F)cccc1F)C(=O)C1CCC1`, -0.09% (inactive). Take `O=C(Nc1cccc([N+](=O)[O-])c1)N1CCc2ccccc2C1`: the inhibition is 7.11% (active). As to `COc1ccc(S(=O)(=O)c2c[nH]c(=S)[nH]c2=O)cc1Cl`, the inhibition was -0.79% (inactive). Under `C[C@H]1CN([C@@H](C)CO)C(=O)c2cc(-c3ccccc3F)cnc2O[C@H]1CN(C)C(=O)C1CCOCC1` stands -1.85% (inactive); under `CCN(CC(=O)NCCc1ccccc1)S(=O)(=O)c1ccccc1`, 1.61% (inactive); under `O=C(Nc1ccc(S(=O)(=O)Nc2ncccn2)cc1)c1cncc(Br)c1`, 64.2% (active). As to `COc1ccc(OC)c(NC(=O)C2(C)CCN2C(=O)Cc2ccccc2)c1` (stereo unspecified), the inhibition is -0.17% (inactive). Turning to `O=C(COC(=O)c1ccc(F)cc1F)Nc1ncccn1`, the inhibition is 0.09% (inactive). Under `CCCCc1nnc(NC(=O)CS(=O)(=O)Cc2ccccc2)s1` stands -0.35% (inactive). With `CC(C)(CNC(=O)c1cc(=O)[nH]c2ccccc12)N1CCOCC1`, the inhibition was 0.28% (inactive).

Take `Cc1ccn2c(=O)nc(SCC(=O)NCc3ccc(F)cc3)nc2c1`: the inhibition was -0.43% (inactive). Under `O=C(NNc1cc(Cl)cc(Cl)c1)c1c(F)cccc1Cl` stands 45.1% (active); under `CCOc1ccc(S(=O)(=O)N2CCCCCC2)c2ccccc12`, -0.75% (inactive).

Regarding `COc1ccc(NC2CCCN(C(=O)c3ccncc3)C2)cc1` (stereo unspecified), the inhibition was -0.58% (inactive).

Consider `c1ccc2cc3[nH]c(CN4CCCCC4)nc3cc2c1`, for which the inhibition is 7.35% (active). Under `COC(=O)c1c(CCl)noc1C(=O)NC(C)C` stands -0.34% (inactive); under `O=C(Nc1ccc(N2CCOCC2)cc1)c1cccc2c(-c3ccc(F)c(F)c3)coc12`, -0.14% (inactive). Turning to `OCCC1CN(Cc2cccn2-c2nccs2)CCN1CCc1ccccc1` (stereo unspecified), the inhibition was -0.69% (inactive).

Regarding `CCOc1ccc(NC(=O)CSc2nc3c(c(=O)n2-c2ccccc2OC)SCC3)cc1`, the inhibition was -0.23% (inactive).

In the case of `O=C(/C(=N\O)n1cncn1)c1ccc(Br)cc1Br`, the inhibition was 17.9% (active). For `Cc1cc(C(=O)OCC(=O)Nc2ccc(F)c(F)c2)c(C)o1`, the inhibition was 0.47% (inactive). Under `CCOC(=O)C1CCN(S(=O)(=O)c2c(C)noc2C)CC1` stands -0.02% (inactive); under `COc1ccc(CCn2ccc(O)c(Cc3ccc(Cl)cc3Cl)c2=O)cc1OC`, 6.37% (active); under `CCc1nc(C)cn1S(=O)(=O)c1cc([N+](=O)[O-])ccc1Cl`, -0.04% (inactive). Under `CCNC(=O)CC1C(=O)N(c2ccc(OC)cc2)C(=O)N1CCOC` (stereo unspecified) stands -0.58% (inactive); under `CCn1c(CSCc2c(Cl)cccc2Cl)n[nH]c1=S`, 0.37% (inactive); under `O=C(COC(=O)c1ncc(Cl)c(Cl)c1Cl)NNC(=O)c1ccccc1`, -0.19% (inactive). In the case of `O=C(Oc1cccc(N2C(=O)C3C4c5ccccc5C(c5ccccc54)C3C2=O)c1)c1ccco1` (stereo unspecified), the inhibition is 0.29% (inactive).

As for `O=C1c2ccccc2[C@@H]2C[C@@H](O)[C@H](Nc3ccccc3Cl)CCN12`, the inhibition was -0.62% (inactive).

`c1ccc(-c2ccc3c(c2)NC(C2Nc4cc(-c5ccccc5)ccc4O2)O3)cc1` (stereo unspecified): the inhibition is -0.77% (inactive). Under `CCCCN1CC(C)(C)[C@H](CC(=O)Nc2ccc(Br)cc2)C1=O` stands 0.54% (inactive). Under `Cn1c(N)c(C(=O)COC(=O)c2cccc(S(=O)(=O)N3CCOCC3)c2)c(=O)n(C)c1=O` stands 0.03% (inactive); under `CC(C)NC(=O)CSc1ccccc1C(=O)NCc1ccc2c(c1)OCO2`, -0.69% (inactive); under `CCN(CC)CCNC(=O)c1ccc(NC(=O)c2c(F)cccc2Cl)cc1`, -0.39% (inactive).

Turning to `O=C(Nc1cccc(Cl)c1)Nc1ccccc1NS(=O)(=O)c1cccs1`, the inhibition was -0.14% (inactive). Under `Cn1ccsc1=NC(=O)c1cc(S(=O)(=O)N2CCOCC2)ccc1Cl` stands 0% (inactive); under `O=C(CSCC(=O)Nc1cccc([N+](=O)[O-])c1)Nc1ccccc1`, 8.16% (active); under `CCOc1ncccc1C(=O)N(C)CC(=O)Nc1ccc(F)cc1`, -0.63% (inactive). `CN(C(=O)CSc1nnc(-c2c[nH]c3ccccc23)o1)C1CCS(=O)(=O)C1` (stereo unspecified): the inhibition is 8.69% (active). With `COc1ccc(-c2[nH]ncc2/C=N/NC(=O)c2cc(Br)ccc2O)c(OC)c1`, the inhibition was 5.88% (active).

As for `CCOc1cc(NC(=S)NCCCN(C)C)c(OCC)cc1NC(=O)C1CC1`, the inhibition is -0.32% (inactive).

Take `Cc1cc(C)cc(NC(=O)CSc2ccccc2)c1`: the inhibition was -0.78% (inactive). Under `O=C1CC(C(=O)O)NC(=S)N1` (stereo unspecified) stands 0.05% (inactive). Regarding `COc1ccc(CCNC(=O)CCc2ccccc2O)cc1OC`, the inhibition is -0.3% (inactive). As for `C=CCSc1nsc(NC(=O)Nc2cccc(C(C)=O)c2)n1`, the inhibition was -1.33% (inactive). `O=C(NCc1ccccc1)c1cccc(NC(=O)C2CCCCC2)c1`: the inhibition was -0.28% (inactive). As to `CC(Oc1ccccc1F)C(=O)NN` (stereo unspecified), the inhibition is -0.07% (inactive). Under `CSCCC(NC(=O)c1cc([N+](=O)[O-])cc([N+](=O)[O-])c1)c1nc2ccccc2[nH]1` (stereo unspecified) stands 3.68% (inactive); under `CC1(c2cccc([N+](=O)[O-])c2)CC(C)(C)N(C(=O)c2ccccc2)c2ccccc21` (stereo unspecified), 0.07% (inactive); under `Clc1ccc(-c2cc(C3CCNCC3)[nH]n2)c(Cl)c1`, 39.1% (active). As for `COc1ccc(OC)c(NC(=O)Cn2c(=O)oc3ccccc32)c1`, the inhibition is -0.7% (inactive). `O=S(=O)(NCCc1ccc(Cl)cc1)c1cccs1`: the inhibition is 0.22% (inactive). Under `CC(=N\NC(=O)c1cc(Br)ccc1O)/C(=N/O)C(=O)Nc1ccccc1` stands 7.43% (active). Regarding `NS(=O)(=O)c1ccc(CCNC(=O)Nc2ccc(Cl)cc2)cc1`, the inhibition is 26.5% (active).

Regarding `COc1ccc(NC(=O)N2CCCC2C(=O)NCc2ccccc2Cl)cc1` (stereo unspecified), the inhibition was -0.13% (inactive). Under `O=C(COC(=O)CCCSc1nc2ccccc2[nH]1)Nc1ccc(Oc2ccccc2)cc1` stands -0.54% (inactive). Under `O=c1cc(CN2CCCCCCC2)c2c(ccc3ccccc32)o1` stands 0.63% (inactive); under `COc1cccc(NC(=O)N2CCC(NC(=O)C(Cc3cccc(C)c3)NC(C)=O)CC2)c1` (stereo unspecified), -0.33% (inactive); under `CC(C)(C)c1ccc(S(=O)(=O)NC(=O)C2(C)CCN2C(=O)CC2CC2)cc1` (stereo unspecified), -0.1% (inactive). As to `O=C(CC(=O)Nc1ccc(Cl)c(Cl)c1)N/N=C/c1ccc(O)cc1`, the inhibition was 10.6% (active). Under `c1ccc(CCc2ccccn2)cc1` stands -0.47% (inactive); under `CCN1CCCC1CNC(=O)Cn1cnc2ccc(S(=O)(=O)N3CCC(C)CC3)cc2c1=O` (stereo unspecified), -0.14% (inactive). Under `O=C(COc1ccccc1F)NNC(=O)c1ccc(N2CCCCC2)c([N+](=O)[O-])c1` stands -0.55% (inactive). Turning to `CC/C(O)=C1\C(=O)CC(C)(C)CC1=NCCc1nc2ccccc2[nH]1`, the inhibition was 0.39% (inactive). In the case of `O=C(NCc1cc(C(F)(F)F)cc(C(F)(F)F)c1)C1CC(c2cccc(F)c2)=NO1` (stereo unspecified), the inhibition is -0.13% (inactive).

Regarding `Cc1ccc(S(=O)(=O)N2CCN(C(=O)c3ccc(-n4cncn4)c([N+](=O)[O-])c3)CC2)cc1`, the inhibition was 1.45% (inactive). Under `O=C(CSc1nnc(-c2c[nH]c3ccccc23)n1-c1ccc(F)cc1)NCc1ccco1` stands 3.05% (inactive).

Regarding `N#CC(C(=O)c1ccc(S(=O)(=O)N2CCCCCC2)cc1)c1nc2ccccc2[nH]1` (stereo unspecified), the inhibition was -0.41% (inactive). As for `Cc1ccnc(NC(=O)Cn2ccc([N+](=O)[O-])n2)c1`, the inhibition is 1.25% (inactive).

Take `COC(=O)[C@@]12C[C@@H](CC(=O)N3CCC(c4ccccc4)CC3)C(=O)N(Cc3ccccc3)C1=CCC(C)(C)C2`: the inhibition was -0.7% (inactive).

In the case of `Cc1ccc(S(=O)(=O)Nc2nc(CN3CCOCC3)nc3sc(C)c(C)c23)cc1`, the inhibition was -0.08% (inactive). Under `Cc1ccc(C(=O)Nc2ccc(C)c(S(=O)(=O)N(C)C)c2)s1` stands -0.69% (inactive). Under `CCC(=O)N1CCC(C)(C(=O)Nc2cc(OC)c(OC)c(OC)c2)C1` (stereo unspecified) stands 0.06% (inactive); under `O=C(Nc1ccccc1)c1ccccc1Br`, 0.92% (inactive). `O=C(OCc1nc2ccccc2[nH]1)C1CCCCC1`: the inhibition is 14.4% (active).

For `NC1=NC(=O)S/C1=C\c1ccc(O)cc1`, the inhibition was 22.9% (active). Under `OCCNc1nc2ccccc2n1-c1ncnc2sc3c(c12)CCC3` stands 22.8% (active). Take `c1ccc(CN=C2Nc3ccccc3CS2)nc1`: the inhibition is 11.2% (active). Under `CCn1c(SCC(=O)Nc2ccccc2F)nc2c(c1=O)SC(C)C2` (stereo unspecified) stands -0.06% (inactive). Under `Cc1cccc(N2CCN(C(c3ccc(N(C)C)cc3)c3nnnn3C(C)(C)C)CC2)c1C` (stereo unspecified) stands -1.18% (inactive). Under `Cc1ccc(C)c2[nH]c(=O)c(CCNC(=O)CC(C)C)cc12` stands 0.44% (inactive).

As for `Cc1ccc(CCCOC(=O)C[N+]2(C)CCCC2)cc1`, the inhibition is -0.15% (inactive). `CCOC(=O)c1sc(NC(=O)CSc2nc(O)c(Cc3ccccc3)c(=O)[nH]2)nc1C`: the inhibition was -1.03% (inactive). On to `O=C(c1cccs1)C1C(c2ccc(Br)cc2)NC(=S)NC1(O)C(F)(F)F` (stereo unspecified), for which the inhibition is 0.24% (inactive).

Take `CCCCn1c(-c2cccc(C)c2)nc2cc3[nH]c(=O)c(C(C)C)nc3cc21`: the inhibition was -0.06% (inactive). As for `COc1ccccc1CCC(=O)OCC(=O)N1CCN(S(=O)(=O)c2ccc(C)cc2C)CC1`, the inhibition is -0.39% (inactive). `C/C(=N/NC(=O)c1cc(Cl)ccc1O)C12CC3CC(CC(C3)C1)C2`: the inhibition is -0.58% (inactive). Under `OC(c1ccc(Cl)cc1)c1ncc(-c2ccc(Cl)cc2)[nH]1` (stereo unspecified) stands 2.49% (inactive); under `O=C(CSc1nc2ccccc2[nH]1)N/N=C/C=C\c1ccccc1[N+](=O)[O-]`, 9.68% (active).
